Source: PMC3925341 (Journal of medicinal chemistry, 2013)
Entries after “also recorded” stand apart in the source; their conditions may differ. Each block holds one molecule with its values, some of them ahead of it.

Tests used:
[1] = system: CUG^exp foci in DM1 cell model (HeLa cells transfected with DMPK-CTG960); test: FISH study of; type: cell-based; conditions: 36 h
(CUG)12·MBNL1 = test: SPR-based inhibition of the MBNL1·; type: biochemical; conditions: relative to monomeric ligand 2
Summary of the method: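 Biotinylated (CUG)12 was immobilized on a streptavidin SPR chip, with Tween-20 and excess competitor tRNA, in 1X PBS. The chip was preincubated with test compound to steady-state RU over 150 s. MBNL1 (0.65 μM) was then injected with compound held at the same concentration. Maximum RU at 150 s was converted to % (CUG)12 bound, normalized to no compound, and fitted dose-response for apparent IC50. Normalized IC50 = IC50 divided by the number of binding modules. Bivalent effect = normalized IC50 of monomer reference divided by that of dimer. Three experiments.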

TAMRA-(CUG)6 = test: Steady state fluorescence titration of 5'-TAMRA-; type: binding; conditions: for KD: TAMRA-(CUG)6, 1X PBS; for fold decrease in KD compared to 2 (fold greater affinity to (CUG)6): relative to monomeric ligand 2
Summary of the method: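 TAMRA-(CUG)6 was titrated with increasing test compound in 1X PBS, with excitation at 560 nm and emission at 590 nm. Normalized fluorescence intensities were fitted to a binding equation with Fmax and F0 to give KD. Mean ± s.d. of three independent experiments.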

HeLa cells = test: Sulforhodamine B cytotoxicity assay; type: cell-based; conditions: concentrations up to 75 μM, 24 h
[2] = system: DM1 cell model (HeLa cells); test: Cellular and nuclear penetration by acridine fluorescence; type: cell-based; conditions: monitored by inherent acridine fluorescence
Summary of the method: (§1)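 Live-cell time-lapse confocal imaging of HeLa cells co-transfected with a DMPK-CTG960 minigene plasmid and a GFP-MBNL1 plasmid. Test compound at 50 μM final. Images were taken just before addition and at 3, 6 and 10 h. Cells were relocated on a gridded dish by DIC. Compound uptake was followed by its acridine fluorescence, and foci by GFP-MBNL1. Untreated cells served as control. Z-stacks of 1 μm slices were taken at 10 h.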

[3] = Solubility in buffer / water
[4] = system: MBNL1 foci in live DM1 cell model (HeLa cells, DMPK-CTG960 and GFP-MBNL1); test: Time-lapse confocal microscopy of MBNL1 foci in live DM1 model cells; type: cell-based; conditions: 50 μM, over 10 h
Summary of the method: as §1

[5] = system: DM1 cell model (HeLa cells); conditions: cited from earlier work
CUG repeat = conditions: cited from earlier work
(CUG)12 = test: Optical melting; type: binding; conditions: 11 versus 7, same number of linker atoms
[6] = 20, 35 and 50 μM (any concentration)

SMILES: NCCCNCCCCNCCCN [spermine, Spermine, reference compound]
(CUG)960 foci dispersion [1, 6]: no significant foci dispersion

SMILES: Nc1nc(N)nc(NCCCCNc2c3ccccc3nc3ccc(C(=O)NCCOCCOCCNC(=O)c4ccc5nc6ccccc6c(NCCCCNc6nc(N)nc(N)n6)c5c4)cc23)n1 [Ligand 7]
bivalent effect (ratio of normalized IC50 of 2 to that of the dimeric ligand) ((CUG)12·MBNL1): 8
KD (TAMRA-(CUG)6): close to the monomeric ligand 2

SMILES: Nc1nc(N)nc(NCCCCNc2c3ccccc3nc3ccc(C(=O)NCCOCCOCCOCCOCCOCCNC(=O)c4ccc5nc6ccccc6c(NCCCCNc6nc(N)nc(N)n6)c5c4)cc23)n1 [Ligand 13]
bivalent effect (ratio of normalized IC50 of 2 to that of the dimeric ligand) ((CUG)12·MBNL1): 3

SMILES: Nc1nc(N)nc(NCCCCNc2c3ccccc3nc3ccc(C(=O)NCCCNCCCCCCCCNCCCNC(=O)c4ccc5nc6ccccc6c(NCCCCNc6nc(N)nc(N)n6)c5c4)cc23)n1 [Ligand 5]
cellular and nuclear penetration [2]: cell-permeable and nucleus-permeable
Solubility in the buffer used for optical melting (Solution) ([3]; N.S. = not sufficiently soluble): not fully soluble
(CUG)960 foci dispersion [1, 6]: no significant foci dispersion

SMILES: COc1ccc2nc3cc(Cl)ccc3c(NCCCCNc3nc(N)nc(N)n3)c2c1 [Ligand 1]
cell permeability [5]: poor cell permeability
selectivity for CUG repeat relative to a random duplex (CUG repeat): over 50 fold

SMILES: CNC(=O)c1ccc2nc3ccccc3c(NCCCCNc3nc(N)nc(N)n3)c2c1 [Ligand 2]
cytotoxicity (HeLa cells): less than 20%
(CUG)960 foci dispersion [1, 6]: no significant foci dispersion

SMILES: Nc1nc(N)nc(NCCCCNc2c3ccccc3nc3c(C(=O)NCCOCCOCCOCCOCCOCCNC(=O)c4cccc5c(NCCCCNc6nc(N)nc(N)n6)c6ccccc6nc45)cccc23)n1 [Ligand 8]
bivalent effect (ratio of normalized IC50 of 2 to that of the dimeric ligand) ((CUG)12·MBNL1): 4

Second part, led by results:

fold decrease in KD compared to 2 (fold greater affinity to (CUG)6) (TAMRA-(CUG)6): 17 fold
SMILES: Nc1nc(N)nc(NCCCCNc2c3ccccc3nc3c(C(=O)NCCNCCNCCNCCNC(=O)c4cccc5c(NCCCCNc6nc(N)nc(N)n6)c6ccccc6nc45)cccc23)n1 [Ligand 10]
bivalent effect (ratio of normalized IC50 of 2 to that of the dimeric ligand) ((CUG)12·MBNL1): 24

Aqueous solubility [3]: aqueous-soluble
fold decrease in KD compared to 2 (fold greater affinity to (CUG)6) (TAMRA-(CUG)6): 206 fold
SMILES: Nc1nc(N)nc(NCCCCNc2c3ccccc3nc3c(C(=O)NCCCNCCCNCCCNC(=O)c4cccc5c(NCCCCNc6nc(N)nc(N)n6)c6ccccc6nc45)cccc23)n1 [Ligand 9]
cytotoxicity (HeLa cells): less than 20%
cellular and nuclear penetration [2]: both cell- and nucleus-permeable; also recorded: penetrate the cellular and nuclear membrane
(CUG)960 foci dispersion ([1]; 20 μM, p-value < 0.009): partial foci dispersion
(CUG)960 foci dispersion ([1]; 35 μM, p-value < 0.009): partial foci dispersion
(CUG)960 foci dispersion ([1]; 50 μM): full foci dispersion
bivalent effect (ratio of normalized IC50 of 2 to that of the dimeric ligand) ((CUG)12·MBNL1): 133
fold greater inhibition potency than 2 in inhibiting formation of the (CUG)12·MBNL1 complex ((CUG)12·MBNL1): 266 fold
fold tighter binder than 10 (TAMRA-(CUG)6; 9 versus 10): 10 fold
MBNL1 foci dispersion in live cells [4]: almost complete dispersion; also recorded: gradually dispersing over time; also recorded: almost all the foci are dispersed; also recorded: gradual MBNL1 foci dispersion

fold decrease in KD compared to 2 (fold greater affinity to (CUG)6) (TAMRA-(CUG)6): 14 fold
SMILES: Nc1nc(N)nc(NCCCCNc2c3ccccc3nc3c(C(=O)NCCNCCNCCNC(=O)c4cccc5c(NCCCCNc6nc(N)nc(N)n6)c6ccccc6nc45)cccc23)n1 [Ligand 11]
fold higher ΔTm value than 7 ((CUG)12): > 3 fold
(CUG)960 foci dispersion [1, 6]: no significant foci dispersion
bivalent effect (ratio of normalized IC50 of 2 to that of the dimeric ligand) ((CUG)12·MBNL1): 29

KD (TAMRA-(CUG)6): close to the monomeric ligand 2
SMILES: Nc1nc(N)nc(NCCCCNc2c3ccccc3nc3ccc(C(=O)NCCCOCCOCCOCCCNC(=O)c4ccc5nc6ccccc6c(NCCCCNc6nc(N)nc(N)n6)c5c4)cc23)n1 [Ligand 12]
bivalent effect (ratio of normalized IC50 of 2 to that of the dimeric ligand) ((CUG)12·MBNL1): 5
